Experimental data from article PMC11476771 (BMC Nephrology, 2024).
Like-named read-outs stand apart in the source and are kept apart here.

Key:
[1] = assay type: in vivo, human
Summary of the method: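 Open-label, parallel-group, single 3.0 mcg/kg IV dose by check-in weight in NDD subjects stratified by MDRD eGFR, and in matched healthy controls. Plasma sampled predose to 72 h; urine collected in intervals to 72 h. LC-MS/MS (LLOQ 0.1 ng/mL plasma, 1.0 ng/mL urine); noncompartmental parameters. ANCOVA on ln Cmax/AUCinf (covariates age, weight, BMI, sex) gave geometric mean ratios with 90% CI. CL was regressed linearly on eGFR.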

[2] = Multiple-dose phase 2; assay type: in vivo, human; settings: for Dose proportionality of Cmax and AUC0 − 48 (power model): 0.5, 1.0, 2.5 mcg/kg, 95% CIs included 1
Summary of the method: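 Randomized, double-blind, placebo-controlled dose escalation in HD subjects. Sequential cohorts of 8 (6 active, 2 placebo), randomized 3:1 within strata of urine output. IV bolus given within 15 min after each of 3 HD sessions over 1 week. Serial plasma sampled days 1–8 by LC-MS/MS (LLOQ 0.1 ng/mL). Noncompartmental parameters; RAC from day 5:day 1 AUC0−48; power-model dose proportionality.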

[3] = Safety; assay type: in vivo, human; settings: single IV 3.0 mcg/kg
[4] = Safety; assay type: in vivo, human; settings: HD subjects; multiple-dose PK study
[5] = hemodialysis patients after treatment discontinued; cited from earlier work

CC(C)C[C@@H](NC(=O)[C@@H](Cc1ccccc1)NC(=O)[C@H](N)Cc1ccccc1)C(=O)N[C@H](CCCCN)C(=O)N1CCC(N)(C(=O)O)CC1 [difelikefalin]
Intercept of total CL versus eGFR ([1]; CL value = intercept + slope * eGFR, IV 3.0 mcg/kg, 95% CI 3.734794–20.470724): 12.1
Slope of total CL versus eGFR ([1]; CL value = intercept + slope * eGFR, IV 3.0 mcg/kg, NDD subjects with impaired or normal renal function, 95% CI 0.482284–0.718031, P < 0.0001): 0.6002
Exposure relative to healthy subjects ([1]; moderate renal impairment vs healthy subjects, single IV 3.0 mcg/kg): 1.7 fold
Reduction of clearance compared with healthy subjects ([1]; moderate renal impairment, single IV 3.0 mcg/kg): 47.0%
Exposure relative to healthy subjects ([1]; severe renal impairment vs healthy subjects, single IV 3.0 mcg/kg): 3.3 fold
Reduction of clearance compared with healthy subjects ([1]; severe renal impairment, single IV 3.0 mcg/kg): 71.7%
Time of peak plasma concentration ([1]; single IV 3.0 mcg/kg, first post-dose PK sample, across all treatment groups): 2 to 3 min
Dose proportionality of Cmax and AUC0 − 48 (power model) ([2]; HD subjects): slope values were all close to unity
Dose proportionality of Cmax and AUC0 − 48 (power model) ([2]; HD subjects, listed as IV difelikefalin): demonstrated dose proportionality
Mean t1/2, range over dose groups ([2]; HD subjects, day 1, 0.5-2.5 mcg/kg): 23.2 to 31.1 h
Mean accumulation ratio (RAC), range over dose groups ([2]; HD subjects, day 5, 3 dose groups): 1.0–1.2
Increase of half-life in HD subjects compared with normal renal function ([2]; cross-study comparison): approximately 10 fold
Clearance in HD subjects prior to dialysis as % of healthy subjects ([2]; cross-study comparison, reference is 2.5 mcg/kg HD group): 14%
Tmax ([2]; human, in vivo, iv): 5 min
Subjects with vomiting ([3]; 3/36 subjects): 8.3%
Subjects with dizziness ([3]; 4/36 subjects): 11.1%
Subjects with mild headache ([3]; 4/36 subjects): 11.1%
Subjects with paresthesia (mild) ([3]; 5/36 subjects): 13.9%
Subjects reporting TEAEs ([3]; 17/36 subjects): 47.2%
Serious AEs ([3]; all 36 subjects): none were serious AEs
Total number of TEAEs ([3]; all 36 subjects): 37
TEAEs considered related to study drug ([3]; all 36 subjects, number of events): 17
TEAEs of moderate severity ([3]; number of events, most TEAEs mild): 7
SAEs, severe TEAEs, TEAEs leading to discontinuation, deaths [4]: no SAEs, severe TEAEs, TEAEs that led to drug discontinuations, or deaths
Detectability in plasma after dialysis cycles [5]: no longer detectable in plasma after 2 dialysis cycles
Reduction of plasma concentration by a single dialysis cycle [5]: approximately 83%
